ChEMBL document CHEMBL1156600, “Diacarperoxides, norterpene cyclic peroxides from the sponge Diacarnus megaspinorhabdosa” (J Nat Prod, 2008)
≈ marks a conversion by molar mass, not a printed value. Calls of active or inactive are those of the source. The calls are words filed in the database; no cut-off is given here.

Legend:
[1] = system: L5178Y; assay: Cytotoxicity against mouse L5178Y cells by MTT assay; type: functional, cell-based
How it was run: (§1)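 Antiproliferative MTT (microculture tetrazolium) read-out in cancer cell lines: HeLa human cervix carcinoma, L5178Y mouse lymphoma, PC12 rat […] cells.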

[2] = Toxicity in Artemia salina assessed as mortality at 10 ug/ml after 48 hrs; type: organism-based; conditions: in vivo, read-out: Activity
[3] = system: PC-12; assay: Cytotoxicity against rat PC12 cells by MTT assay; type: functional, cell-based; how it was run: as §1
[4] = system: HeLa; assay: Cytotoxicity against human HeLa cells by MTT assay; type: functional, cell-based; how it was run: as §1
[5] = Toxicity in Artemia salina assessed as mortality at 10 ug/ml after 24 hrs; type: organism-based; conditions: in vivo, read-out: Activity

Structure (SMILES) | Activity [1] | mortality at 48 h, 10 ug/ml [2] | Activity [3] | Activity [4] | mortality at 24 h, 10 ug/ml [5] | EC50 [1] | EC50 [3] | EC50 [4]
COC(=O)[C@H](C)[C@@H]1CC[C@@](C)(CCC2=C(C)CCCC2(C)C)OO1 | inactive | 65% | inactive | inactive | 25% |  |  | 
CCCC(O)CCC(C)(O)CC/C=C(\C)CCC1=C(C)CCCC1(C)C (centres undefined) [DIACARDIOL A] |  | 40% |  |  | 20% | 4.8 µg/mL (≈ 13.2 µM) | > 10 µg/mL | > 10 µg/mL
COC(=O)[C@H](C)[C@H]1CC[C@@](C)(CCC2=C(C)C(=O)CCC2(C)C)OO1 [DIACARPEROXIDE A] |  | 55% | inactive | inactive | 35% | > 10 µg/mL |  | 
COC(=O)[C@@H](C)[C@@H]1CC[C@](C)(CCC(=O)C(C)(C)CCCC(C)=O)OO1 [DIACARPEROXIDE B] |  | 55% | inactive | inactive | 45% | 10 µg/mL (≈ 27 µM) |  | 
COC(=O)[C@H](C)[C@@H]1CC[C@@](C)(CCC(=O)C(C)(C)CCCC(C)=O)OO1 [DIACARPEROXIDE C] |  | 55% | inactive | inactive | 35% | > 10 µg/mL |  | 
CC1=C(CC[C@]2(C)CC[C@H]([C@@H](C)C(=O)O)OO2)[C@]2(C)CCCC(C)(C)[C@H]2CC1 [DIACARPEROXIDE D] |  |  |  |  |  | < 0.1 µg/mL | 8.1 µg/mL (≈ 20.6 µM) | 0.17 µg/mL (≈ 0.433 µM)
CC1=C(CC[C@]2(C)CC[C@H]([C@@H](C)C(=O)O)OO2)[C@@]2(C)CCCC(C)(C)[C@@H]2CC1=O [DIACARPEROXIDE F] |  |  |  |  |  | 0.06 µg/mL (≈ 0.148 µM) | 0.8 µg/mL (≈ 1.97 µM) | 0.6 µg/mL (≈ 1.48 µM)
COC(=O)[C@H](C)[C@H]1CC[C@@](C)(CCC2=C(C)C(=O)C[C@@H]3C(C)(C)CCC[C@@]23C)OO1 [DIACARPEROXIDE G] |  | 60% |  |  | 50% | 2 µg/mL (≈ 4.76 µM) | > 10 µg/mL | > 10 µg/mL
CC1=C(CC/C(C)=C/CC[C@@]2(C)CC[C@@H]([C@H](C)C(=O)O)OO2)C(C)(C)CCC1 [EPIMUQUBILIN A] |  | 50% |  |  | 25% | 0.28 µg/mL (≈ 0.713 µM) | > 10 µg/mL | 7.2 µg/mL (≈ 18.3 µM)
C=C1CCCC(C)(C)C1(O)CC/C(C)=C/CC[C@]1(C)CC[C@H]([C@@H](C)C(=O)OC)OO1 (some centres undefined) [EPIMUQUBILIN B] |  | 60% |  |  | 45% | < 0.1 µg/mL | 6 µg/mL (≈ 14.2 µM) | 1 µg/mL (≈ 2.37 µM)
COC(=O)[C@H](C)[C@@H]1CC[C@@](C)(CCC2=C(C)C(=O)CCC2(C)C)OO1 [METHYL DIACARNOATE A] |  |  | inactive | inactive |  | < 3 µg/mL |  | 
COC(=O)[C@H](C)[C@H]1CC[C@@](C)(CCC2=C(C)CCCC2(C)C)OO1 [NUAPAPUIN A METHYL ESTER] |  | 100% |  |  | 100% | 0.76 µg/mL (≈ 2.25 µM) | 6.2 µg/mL (≈ 18.3 µM) | 5.5 µg/mL (≈ 16.2 µM)
